In series [1] the test system is Human immunodeficiency virus 1. In words: Ratio of EC50 for HIV1 harboring reverse transcriptase K103N/Y181C double mutant to EC50 for wild type HIV1 NL4.3. Type of series: functional. Summed up:
(§1)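 Fold change is the EC50 against the named mutant strain divided by the EC50 against wild-type HIV-1 NL4-3. […] Means of 2–3 independent experiments in triplicate.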

Series [2] relates to Human immunodeficiency virus 1. In words: Antiviral activity against HIV1 harboring reverse transcriptase Y181C mutant infected in human MT4 cells assessed as inhibition of virus-induced cell death measured after 5 days of infection by MTT method. Conditions: Human immunodeficiency virus 1, MT4, 120 h. Type of series: functional, organism-based. In a few lines:
(§2)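 MT-4 cells infected with the named NNRTI-resistant HIV-1 RT mutant strain, in the presence of a range of compound concentrations. Viable cells counted at day 5 post-infection by tetrazolium (MTT) colorimetry. […] Mean of 2–3 independent experiments, each in triplicate.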

Series [3] deals with Human immunodeficiency virus 1. In words: Antiviral activity against HIV1 harboring reverse transcriptase Y188L mutant infected in human MT4 cells assessed as inhibition of virus-induced cell death measured after 5 days of infection by MTT method. Type of series: functional, organism-based. The settings on record: Human immunodeficiency virus 1, MT4, 120 h. Summed up:
as §2

Series [4] is described as follows: Selectivity index, ratio of CC50 for human MT4 cells to EC50 for HIV1 NL4.3 infected in human MT4 cells. In kind it is toxicity, cell-based. The settings on record: read-out: Ratio CC50/EC50. In a few lines:
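Ratio CC₅₀/EC₅₀. CC₅₀ is from mock-infected MT-4 cells and EC₅₀ from HIV-1 NL4-3-infected MT-4 cells, both read by MTT at day 5 post-infection.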

Series [5] relates to Human immunodeficiency virus 1. In words: Antiviral activity against HIV1 harboring reverse transcriptase K103N/Y181C double mutant infected in human MT4 cells assessed as inhibition of virus-induced cell death measured after 5 days of infection by MTT method. Conditions: Human immunodeficiency virus 1, MT4, 120 h. In kind it is functional, organism-based. In a few lines: as §2

Series [6] has as its system Human immunodeficiency virus 1. Description: Antiviral activity against HIV1 harboring reverse transcriptase K103N mutant infected in human MT4 cells assessed as inhibition of virus-induced cell death measured after 5 days of infection by MTT method. In kind it is functional, organism-based. Conditions: Human immunodeficiency virus 1, MT4, 120 h. Summed up:
as §2

In series [7] the test system is Human immunodeficiency virus 1. Description: Ratio of EC50 for HIV1 harboring reverse transcriptase Y181C mutant to EC50 for wild type HIV1 NL4.3. In kind it is functional. Summed up: as §1
Series [8] deals with Human immunodeficiency virus 1. Description: Ratio of EC50 for HIV1 harboring reverse transcriptase K103N mutant to EC50 for wild type HIV1 NL4.3. Type of series: functional. In a few lines:
as §1

Series [9] deals with Human immunodeficiency virus 1. In words: Antiviral activity against HIV1 NL4.3 infected in human MT4 cells assessed as inhibition of virus-induced cell death measured after 5 days of infection by MTT method. In kind it is functional, organism-based. Conditions: Human immunodeficiency virus 1, NL4.3, MT4, 120 h. In a few lines:
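Lymphoid MT-4 cells (NIH AIDS Reagent Program) infected with HIV-1 NL4-3 in the presence of varying compound concentrations. On day 5 post-infection, viable cells were counted by MTT tetrazolium colorimetry. EC₅₀ = concentration inhibiting virus-induced cell death by 50%. Means of two to three independent experiments, each in triplicate.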

Series [10] has as its system Human immunodeficiency virus 1. Description: Ratio of EC50 for HIV1 harboring reverse transcriptase Y188L mutant to EC50 for wild type HIV1 NL4.3. In kind it is functional. In a few lines: as §1
Series [11] is described as follows: Cytotoxicity against human MT4 cells assessed as cell viability by MTT assay. Type of series: cell-based. In a few lines: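 Mock-infected MT-4 cells exposed to a range of compound concentrations. Viable cells measured by MTT colorimetry at day 5. CC₅₀ = concentration causing 50% death of non-infected cells. Means of two to three independent experiments, each in triplicate.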

In series [12] the test system is Human immunodeficiency virus 1. In words: Antiviral activity against HIV1 harboring reverse transcriptase […] mutant infected in human MT4 cells assessed as inhibition of virus-induced cell death measured after 5 days of infection by MTT method. Type of series: functional, organism-based. The settings on record: Human immunodeficiency virus 1, MT4, 120 h. Summed up:
as §2

Series [13] deals with Human immunodeficiency virus 2. Description: Antiviral activity against HIV-2 ROD infected in human CEM cells assessed as protection of cells monitored by giant cell formation by microscopy. Conditions: Human immunodeficiency virus 2, ISOLATE ROD, CCRF-CEM. In kind it is functional, organism-based. Summed up: (§3)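 Human CEM cultures (~3 × 10⁵ cells/mL) infected with ~100 CCID₅₀ per mL of HIV-1 IIIB or HIV-2 ROD, seeded with serial compound dilutions. Incubated 4 days at 37 °C; syncytium (giant cell) formation scored by microscopy. EC₅₀ = concentration protecting cells from viral cytopathicity by 50%. Means of two to three independent experiments, each in triplicate.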

The target in series [14] is Human immunodeficiency virus type 1 reverse transcriptase (Human immunodeficiency virus 1, UniProt Q72547, K103N). In words: Inhibition of HIV1 wild-type reverse transcriptase K103N mutant using [3H]dTTP by scintillation counting.
Series [15] deals with T1, Human immunodeficiency virus type 1 reverse transcriptase (Human immunodeficiency virus 1, UniProt Q72547). In words: Inhibition of HIV1 wild-type reverse transcriptase Y181I/Y181C mutant using [3H]dTTP by scintillation counting.
In series [16] the target is T1, Human immunodeficiency virus type 1 reverse transcriptase. Description: Inhibition of HIV1 wild-type reverse transcriptase using [3H]dTTP by scintillation counting.
The subject of series [17] is Human immunodeficiency virus 1. Description: Antiviral activity against HIV1 3B infected in human CEM cells assessed as protection of cells monitored by giant cell formation by microscopy. Type of series: functional, organism-based. The settings on record: Human immunodeficiency virus 1, 3B, CCRF-CEM. In a few lines:
as §3

Series [18] addresses Human immunodeficiency virus type 1 reverse transcriptase (Human immunodeficiency virus 1, UniProt Q72547, L100I). Description: Inhibition of HIV1 wild-type reverse transcriptase L100I mutant using [3H]dTTP by scintillation counting. In a few lines:
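RNA-dependent DNA polymerase activity of recombinant RT (2–4 nM) on poly(rA)/oligo(dT) 10:1 with [3H]dTTP (1 Ci/mmol). Incubation at 37 °C. Acid-insoluble radioactivity collected on GF/C filters after 5% cold TCA, counted by scintillation.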

The record followed here is ChEMBL document CHEMBL3259792 (Eur J Med Chem, 2014).

pEC50, pIC50: −log10 of the molar value.

`Cc1cc(C)cc(S(=O)(=O)c2c(C(=O)NCC(C)c3ccccc3)[nH]c3ccc(Cl)cc23)c1` (racemic): the “Ratio EC50” value in series [1] is greater than 94938; in [7], 1386; in series [8], 138; in series [10], greater than 94938. The pEC50 in [2] was 6.54; in series [3] it was less than 4.70; in series [5] it was less than 4.70; in [6] it was 7.54; in series [9], 9.68. For the same compound, the selectivity ratio in [4] came out at 94900. For the same compound, the CC50 in series [11] came to 19.9 µM.
With `O=C1Nc2ccc(Cl)cc2[C@@](C#CC2CC2)(C(F)(F)F)O1` [EFAVIRENZ], the pEC50 in series [2] is 6.80; in series [3] it was 6.12; in series [5], less than 6.50; in series [12], 7.66; in series [6], 6.89; in series [13], less than 5.00. Also, the pEC50 in series [9] is 7.80. In addition, in [11], the cytotoxic concentration (CC50) is greater than 15.8 µM.
Take `COc1ccc(CNC(=O)c2[nH]c3ccc(Cl)cc3c2S(=O)(=O)c2cc(C)cc(C)c2)cc1`: the “Ratio EC50” value in series [1] was greater than 186557; in series [7] it was 100; in series [8] it was 100; in [10], greater than 186557. Moreover, the pEC50 in series [2] was 7.68; in series [3] it was less than 4.41; in series [5] it was less than 4.41; in series [6], 7.68; in series [9], 9.68. The selectivity ratio in series [4] turned out to be 190000. In addition, the pIC50 is less than 4.70 in [14], less than 4.70 in series [15] and 8.43 in [16]. In addition, the CC50 in series [11] was found to be 39.9 µM.
Turning to `Cc1ccc(CCNC(=O)c2[nH]c3ccc(Cl)cc3c2S(=O)(=O)c2cc(C)cc(C)c2)cc1`, the pEC50 in series [17] was 7.48; in series [2], 5.74; in series [5], less than 4.28; in series [6], less than 4.30; in series [13] it was less than 4.30; in series [9], 7.64. Also, the “Ratio EC50” value in series [1] was greater than 2268; in series [7] it was 79; in series [8], 2183. Moreover, the selectivity ratio in [4] is greater than 2270. In addition, the negative-log IC50 (pIC50) in [18] was 4.79; in [14], less than 4.70; in series [15], less than 4.70; in series [16], 5.70. Moreover, in series [11], the CC50 is greater than 52 µM.
`Cc1ccnc2c1NC(=O)c1cccnc1N2C1CC1` [NEVIRAPINE]: the pEC50 in [2] is less than 5.43; in series [3] it was less than 5.43; in series [5], less than 5.43; in series [12], 7.22; in series [6], less than 5.43; in [13], less than 5.00. For the same compound, the pEC50 in series [9] was 6.95. In [11], the CC50 is greater than 18.8 µM.
As for `Cc1cc(C)cc(S(=O)(=O)c2c(C(=O)NCc3ccc(N(C)C)cc3)[nH]c3ccc(Cl)cc23)c1`, the “Ratio EC50” value in [1] is on record as greater than 3332; in [7], 85; in series [8], 27; in [10], greater than 3332. Moreover, the pEC50 was 5.99 in series [2]; less than 4.39 in series [3]; less than 4.39 in series [5]; 6.49 in series [6]; 7.92 in series [9]. In addition, the selectivity ratio in series [4] came out at 3360. For the same compound, in [11], the CC50 was 40.7 µM.
`Cc1cn([C@H]2C[C@H](N=[N+]=[N-])[C@@H](CO)O2)c(=O)[nH]c1=O` [ZIDOVUDINE]: the pEC50 in series [2] was 8.22; in series [3], 7.48; in [5], 7.80; in series [6], 7.80; in series [9], 8.43. The selectivity ratio in [4] was greater than 8270. Besides, the “Ratio EC50” value in series [7] was found to be 1.6; in [8], 4.3; in series [10] it was 8.9. Besides, in series [11], the CC50 was greater than 30.6 µM.
